Test results from ChEMBL document CHEMBL1155468, “Syntheses and evaluation of anticonvulsant profile and teratogenicity of novel amide derivatives of branched aliphatic carboxylic acids with 4-aminobenzensulfonamide” (J Med Chem, 2010).
The source made the active and inactive calls. The calls are words filed in the database; no cut-off is given here.

Experiments:
Rattus norvegicus [1] = test: Anticonvulsant activity in po dosed rat assessed as inhibition of maximal electroshock-induced seizures
Mus musculus [2] = test: Neurotoxicity in CF1 albino mouse assessed as motor impairment at 100 mg/kg, ip after 0.5 hrs; assay type: toxicity, organism-based; parameters: dose 100 mg/kg, route intraperitoneal; conditions: in vivo
Mus musculus [3] = test: Neurotoxicity in CF1 albino mouse assessed as motor impairment at 30 mg/kg, ip after 0.5 hrs; assay type: toxicity, organism-based; parameters: dose 30 mg/kg, route intraperitoneal; conditions: in vivo
Rattus norvegicus [4] = test: Anticonvulsant activity in Sprague-Dawley rat assessed as inhibition of maximal electroshock-induced seizures at 30 mg/kg, po after 15 mins
Mus musculus [5] = test: Anticonvulsant activity in CF1 albino mouse assessed as inhibition of maximal electroshock-induced seizures at 300 mg/kg, ip after 0.5 hrs; assay type: functional, organism-based; parameters: dose 300 mg/kg
Procedure, shortened: (§1)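 Test compounds suspended in 0.5% methylcellulose and given ip to adult male CF no. 1 albino mice (18-25 g) at 0.01 mL/g body weight before maximal electroshock challenge.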

Mus musculus [6] = test: Anticonvulsant activity in CF1 albino mouse assessed as inhibition of subcutaneous pentylenetetrazole-induced seizures at 300 mg/kg, ip after 4 hrs; assay type: functional, organism-based; parameters: dose 300 mg/kg
Procedure, shortened: (§2)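 Adult male CF no. 1 albino mice (18-25 g) dosed ip with compound suspended in 0.5% methylcellulose (0.01 mL/g). Convulsant: pentylenetetrazol dissolved in 0.9% saline as a 0.85% solution for mice, given subcutaneously.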

Mus musculus [7] = test: Neurotoxicity in CF1 albino mouse assessed as motor impairment at 30 mg/kg, ip after 4 hrs; assay type: toxicity, organism-based; parameters: dose 30 mg/kg, route intraperitoneal; conditions: in vivo
Mus musculus [8] = test: Neurotoxicity in CF1 albino mouse assessed as motor impairment at 300 mg/kg, ip after 0.5 hrs; assay type: toxicity, organism-based; parameters: dose 300 mg/kg, route intraperitoneal; conditions: in vivo
Mus musculus [9] = test: Anticonvulsant activity in CF1 albino mouse assessed as inhibition of subcutaneous pentylenetetrazole-induced seizures at 30 mg/kg, ip after 0.5 hrs; assay type: functional, organism-based; parameters: dose 30 mg/kg
Procedure, shortened: as §2

Mus musculus [10] = test: Neurotoxicity in CF1 albino mouse assessed as motor impairment at 300 mg/kg, ip after 4 hrs; assay type: toxicity, organism-based; parameters: dose 300 mg/kg, route intraperitoneal; conditions: in vivo
Mus musculus [11] = test: Anticonvulsant activity in CF1 albino mouse assessed as inhibition of subcutaneous pentylenetetrazole-induced seizures at 100 mg/kg, ip after 4 hrs; assay type: functional, organism-based; parameters: dose 100 mg/kg
Procedure, shortened: as §2

Mus musculus [12] = test: Anticonvulsant activity in CF1 albino mouse assessed as inhibition of maximal electroshock-induced seizures at 30 mg/kg, ip after 4 hrs; assay type: functional, organism-based; parameters: dose 30 mg/kg
Procedure, shortened: as §1

Mus musculus [13] = test: Anticonvulsant activity in CF1 albino mouse assessed as inhibition of subcutaneous pentylenetetrazole-induced seizures at 30 mg/kg, ip after 4 hrs; assay type: functional, organism-based; parameters: dose 30 mg/kg
Procedure, shortened: as §2

Rattus norvegicus [14] = test: Anticonvulsant activity in Sprague-Dawley rat assessed as inhibition of maximal electroshock-induced seizures at 30 mg/kg, po after 30 mins
Mus musculus [15] = test: Anticonvulsant activity in CF1 albino mouse assessed as inhibition of subcutaneous pentylenetetrazole-induced seizures at 300 mg/kg, ip after 0.5 hrs; assay type: functional, organism-based; parameters: dose 300 mg/kg
Procedure, shortened: as §2

Mus musculus [16] = test: Anticonvulsant activity in CF1 albino mouse assessed as inhibition of subcutaneous pentylenetetrazole-induced seizures at 100 mg/kg, ip after 0.5 hrs; assay type: functional, organism-based; parameters: dose 100 mg/kg
Procedure, shortened: as §2

Mus musculus [17] = test: Anticonvulsant activity in CF1 albino mouse assessed as inhibition of maximal electroshock-induced seizures at 300 mg/kg, ip after 4 hrs; assay type: functional, organism-based; parameters: dose 300 mg/kg
Procedure, shortened: as §1

Rattus norvegicus [18] = test: Neurotoxicity in Sprague-Dawley rat assessed as motor impairment at 30 mg/kg, po after 0.25 to 4 hrs; conditions: in vivo
Mus musculus [19] = test: Anticonvulsant activity in CF1 albino mouse assessed as inhibition of maximal electroshock-induced seizures at 30 mg/kg, ip after 0.5 hrs; assay type: functional, organism-based; parameters: dose 30 mg/kg
Procedure, shortened: as §1

Mus musculus [20] = test: Neurotoxicity in CF1 albino mouse assessed as motor impairment at 100 mg/kg, ip after 4 hrs; assay type: toxicity, organism-based; parameters: dose 100 mg/kg, route intraperitoneal; conditions: in vivo
Mus musculus [21] = test: Anticonvulsant activity in CF1 albino mouse assessed as inhibition of maximal electroshock-induced seizures at 100 mg/kg, ip after 0.5 hrs; assay type: functional, organism-based; parameters: dose 100 mg/kg
Procedure, shortened: as §1

Rattus norvegicus [22] = test: Anticonvulsant activity in Sprague-Dawley rat assessed as inhibition of maximal electroshock-induced seizures at 30 mg/kg, po after 2 hrs
Rattus norvegicus [23] = test: Anticonvulsant activity in Sprague-Dawley rat assessed as inhibition of maximal electroshock-induced seizures at 30 mg/kg, po after 1 hr
Mus musculus [24] = test: Anticonvulsant activity in CF1 albino mouse assessed as inhibition of maximal electroshock-induced seizures at 100 mg/kg, ip after 4 hrs; assay type: functional, organism-based; parameters: dose 100 mg/kg
Procedure, shortened: as §1

Rattus norvegicus [25] = species on record: Rattus norvegicus; test: Protective index, ratio of TD50 for rat to ED50 for maximal electroshock-induced rat seizure model

Row | SMILES | Activity (Mus musculus [2]) | Activity (Mus musculus [3]) | Activity (Rattus norvegicus [4]) | Activity (Mus musculus [5]) | Activity (Mus musculus [6]) | Activity (Mus musculus [7]) | Activity (Mus musculus [8]) | Activity (Mus musculus [9]) | Activity (Mus musculus [10]) | Activity (Mus musculus [11]) | Activity (Mus musculus [12]) | Activity (Mus musculus [13]) | Activity (Rattus norvegicus [14]) | Activity (Mus musculus [15]) | Activity (Mus musculus [16]) | Activity (Mus musculus [17]) | Activity (Rattus norvegicus [18]) | Activity (Mus musculus [19]) | Activity (Mus musculus [20]) | Activity (Mus musculus [21]) | also measured
1 | CC1(C)C(C(=O)Nc2ccc(S(N)(=O)=O)cc2)C1(C)C | – | – | – | – | – | – | – | – | – | – | – | – | – | – | – | – | – | – | – | – | ED50 (Rattus norvegicus [1]): 26 mg/kg
2 | CC(C)(C)CC(=O)NCc1ccc(S(N)(=O)=O)cc1 | Non-toxic | Non-toxic | inactive | inactive | inactive | Non-toxic | Non-toxic | inactive | Non-toxic | inactive | inactive | inactive | inactive | inactive | inactive | Active | Non-toxic | inactive | Non-toxic | inactive | –
3 | CC(C)C(C(=O)Nc1ccc(S(N)(=O)=O)cc1)C(C)(C)C (stereo not drawn) | Non-toxic | Non-toxic | inactive | inactive | inactive | Non-toxic | Non-toxic | inactive | Non-toxic | inactive | inactive | inactive | inactive | inactive | inactive | Active | Non-toxic | inactive | Non-toxic | – | ED50 (Rattus norvegicus [1]): 18 mg/kg; Activity (Rattus norvegicus [22]): inactive; Activity (Rattus norvegicus [23]): inactive; Activity (Mus musculus [24]): Active; Ratio TD50/ED50 (Rattus norvegicus [25]): >27.7
4 | CCC(C(=O)Nc1ccc(S(N)(=O)=O)cc1)C(C)(C)C (stereo not drawn) | Non-toxic | Non-toxic | inactive | inactive | inactive | Non-toxic | Non-toxic | inactive | Non-toxic | inactive | inactive | inactive | inactive | inactive | inactive | Active | Non-toxic | inactive | Non-toxic | inactive | Activity (Rattus norvegicus [23]): inactive
5 | CCCC(CCC)C(=O)Nc1ccc(S(N)(=O)=O)cc1 | – | – | – | – | – | – | – | – | – | – | – | – | – | – | – | – | – | – | – | – | ED50 (Rattus norvegicus [1]): 21 mg/kg
6 | CC(C)(C)C(=O)NCc1ccc(S(N)(=O)=O)cc1 | Non-toxic | Non-toxic | – | inactive | inactive | Non-toxic | Non-toxic | inactive | Non-toxic | inactive | inactive | inactive | – | inactive | inactive | inactive | – | inactive | Non-toxic | inactive | Activity (Mus musculus [24]): inactive
7 | CC1(C)C(C(=O)Nc2nnc(S(N)(=O)=O)s2)C1(C)C | – | – | – | – | – | – | – | – | – | – | – | – | – | – | – | – | – | – | – | – | Ratio TD50/ED50 (Rattus norvegicus [25]): >50
8 | CCCC(CCC)C(=O)Nc1nnc(S(N)(=O)=O)s1 | – | – | – | – | – | – | – | – | – | – | – | – | – | – | – | – | – | – | – | – | Ratio TD50/ED50 (Rattus norvegicus [25]): >50
9 | CCC(C)C(CC)C(=O)Nc1ccc(S(N)(=O)=O)cc1 (stereo not drawn) | Non-toxic | Non-toxic | inactive | – | inactive | Non-toxic | Non-toxic | inactive | Non-toxic | inactive | inactive | inactive | inactive | inactive | inactive | Active | Non-toxic | inactive | Non-toxic | – | Activity (Rattus norvegicus [22]): Active; Activity (Mus musculus [24]): Active
10 | CC(C)C(C(=O)Nc1ccc(S(N)(=O)=O)cc1)C(C)C | Non-toxic | Non-toxic | inactive | inactive | inactive | Non-toxic | Non-toxic | inactive | Non-toxic | inactive | inactive | inactive | inactive | inactive | inactive | inactive | Non-toxic | inactive | Non-toxic | inactive | Activity (Rattus norvegicus [22]): inactive; Activity (Rattus norvegicus [23]): inactive; Activity (Mus musculus [24]): inactive
11 | CCC(CC)C(=O)NCCc1ccc(S(N)(=O)=O)cc1 | Non-toxic | Non-toxic | – | inactive | inactive | Non-toxic | Non-toxic | inactive | Non-toxic | inactive | Active | inactive | – | inactive | inactive | Active | Non-toxic | inactive | Non-toxic | inactive | –
